Assay results from PMC3901358 (Journal of immunology (Baltimore, Md. : 1950), 2010).

Tests used:
[1] = system: CD4^+ T cells from PBLs of melanoma patients; assay: In vitro sensitization of PBLs with peptide and intracellular cytokine staining; assay type: cell-based, human; conditions: for patients with peptide-specific spontaneous CD4^+ T cells: 16 patients with stage IV LAGE-1^+/NY-ESO-1^+ melanoma, ICS after 10–12 d IVS; for Th1/Th2 Spontaneous Response Test by ICS, response type / Number of IFN-γ–producing CD4^+ T cells / number of IL-5–producing CD4^+ T cells: PBLs, 10–12 d IVS with the peptide, ICS; for Number of IFN-γ–producing CD4^+ T cells / number of IL-5–producing CD4^+ T cells: background subtracted
[2] = system: Serum NY-ESO-1– and LAGE-1b–specific Abs; assay: ELISA of patient sera on plates coated with peptide or protein; assay type: binding, human; conditions: among the 16 patients with NY-ESO-1^+/LAGE-1^+ tumors
Summary of the method: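 Plates coated overnight at 4°C with recombinant NY-ESO-1 protein or 18-aa overlapping LAGE-1b peptides (P132–P210), 1 µg/ml in 15 mM Na₂CO₃/30 mM NaHCO₃ pH 9.6 with 0.02% NaN₃. Blocked overnight at 4°C with PBS/2% BSA. Patient sera (NY-ESO-1⁺/LAGE-1⁺ or negative tumors) in PBS/2% BSA, 4-fold dilution series, 2 h RT. Goat anti-human IgG-AP 1 h RT. Phosphatase substrate 25 min RT, read immediately.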

[3] = system: LAGE-1–specific CD4^+ T cell clones; assay: IFN-γ ELISPOT, CD4+ T cell clones with peptide-pulsed L.DR cells; assay type: cell-based, human; conditions: 48-h IFN-γ ELISPOT
[4] = irrelevant control peptide (1 µg/ml), all healthy donors and patients, 6 h ICS

HIVpol711–725: irrelevant HIV-derived control peptide in ICS [reference compound]
mean value of IFN-γ–producing CD4^+ T cells [1, 4]: 25 per 10^5 CD4^+ T cells
mean value of IL-5–producing CD4^+ T cells [1, 4]: 22 per 10^5 CD4^+ T cells

LAGE-1_97–114: 18-aa overlapping synthetic peptide, LAGE-1 positions 97–114; immunodominant epitope (SSPMEAELVRRILSRDAA; UniProt O75638 97-114, looked up, fragment)
patients with peptide-specific spontaneous CD4^+ T cells [1]: 7 out of 16
Th1/Th2 Spontaneous Response Test by ICS, response type ([1]; patient MP2): Th2 (0, 100)
Number of IFN-γ–producing CD4^+ T cells ([1]; patient MP2): 0 per 10^5 CD4^+ T cells
number of IL-5–producing CD4^+ T cells ([1]; patient MP2): 100 per 10^5 CD4^+ T cells
Th1/Th2 Spontaneous Response Test by ICS, response type ([1]; patient MP4): Th1 (101, 18)
Number of IFN-γ–producing CD4^+ T cells ([1]; patient MP4): 101 per 10^5 CD4^+ T cells
number of IL-5–producing CD4^+ T cells ([1]; patient MP4): 18 per 10^5 CD4^+ T cells
Th1/Th2 Spontaneous Response Test by ICS, response type ([1]; patient MP6): Th1 (110, 20)
Number of IFN-γ–producing CD4^+ T cells ([1]; patient MP6): 110 per 10^5 CD4^+ T cells
number of IL-5–producing CD4^+ T cells ([1]; patient MP6): 20 per 10^5 CD4^+ T cells
Th1/Th2 Spontaneous Response Test by ICS, response type ([1]; patient MP7): Th2 (0, 435)
Number of IFN-γ–producing CD4^+ T cells ([1]; patient MP7): 0 per 10^5 CD4^+ T cells
number of IL-5–producing CD4^+ T cells ([1]; patient MP7): 435 per 10^5 CD4^+ T cells
Th1/Th2 Spontaneous Response Test by ICS, response type ([1]; patient MP9): Th1/Th2 (83, 193)
Number of IFN-γ–producing CD4^+ T cells ([1]; patient MP9): 83 per 10^5 CD4^+ T cells
number of IL-5–producing CD4^+ T cells ([1]; patient MP9): 193 per 10^5 CD4^+ T cells
Th1/Th2 Spontaneous Response Test by ICS, response type ([1]; patient MP15): Th1/Th2 (60, 530)
Number of IFN-γ–producing CD4^+ T cells ([1]; patient MP15): 60 per 10^5 CD4^+ T cells
number of IL-5–producing CD4^+ T cells ([1]; patient MP15): 530 per 10^5 CD4^+ T cells
Th1/Th2 Spontaneous Response Test by ICS, response type ([1]; patient MP16): Th1 (170, 0)
Number of IFN-γ–producing CD4^+ T cells ([1]; patient MP16): 170 per 10^5 CD4^+ T cells
number of IL-5–producing CD4^+ T cells ([1]; patient MP16): 0 per 10^5 CD4^+ T cells

LAGE-1_104–121: 18-aa overlapping synthetic peptide, LAGE-1 positions 104–121; immunodominant epitope (LVRRILSRDAAPLPRPGA; UniProt O75638 104-121, looked up, fragment)
patients with peptide-specific spontaneous CD4^+ T cells [1]: 10 out of 16
Th1/Th2 Spontaneous Response Test by ICS, response type ([1]; patient MP1): Th1/Th2 (213, 79)
Number of IFN-γ–producing CD4^+ T cells ([1]; patient MP1): 213 per 10^5 CD4^+ T cells
number of IL-5–producing CD4^+ T cells ([1]; patient MP1): 79 per 10^5 CD4^+ T cells
Th1/Th2 Spontaneous Response Test by ICS, response type ([1]; patient MP2): Th2 (0, 110)
Number of IFN-γ–producing CD4^+ T cells ([1]; patient MP2): 0 per 10^5 CD4^+ T cells
number of IL-5–producing CD4^+ T cells ([1]; patient MP2): 110 per 10^5 CD4^+ T cells
Th1/Th2 Spontaneous Response Test by ICS, response type ([1]; patient MP3): Th1 (130, 0)
Number of IFN-γ–producing CD4^+ T cells ([1]; patient MP3): 130 per 10^5 CD4^+ T cells
number of IL-5–producing CD4^+ T cells ([1]; patient MP3): 0 per 10^5 CD4^+ T cells
Th1/Th2 Spontaneous Response Test by ICS, response type ([1]; patient MP5): Th1/Th2 (505, 80)
Number of IFN-γ–producing CD4^+ T cells ([1]; patient MP5): 505 per 10^5 CD4^+ T cells
number of IL-5–producing CD4^+ T cells ([1]; patient MP5): 80 per 10^5 CD4^+ T cells
Th1/Th2 Spontaneous Response Test by ICS, response type ([1]; patient MP6): Th1/Th2 (351, 185)
Number of IFN-γ–producing CD4^+ T cells ([1]; patient MP6): 351 per 10^5 CD4^+ T cells
number of IL-5–producing CD4^+ T cells ([1]; patient MP6): 185 per 10^5 CD4^+ T cells
Th1/Th2 Spontaneous Response Test by ICS, response type ([1]; patient MP7): Th2 (0, 543)
Number of IFN-γ–producing CD4^+ T cells ([1]; patient MP7): 0 per 10^5 CD4^+ T cells
number of IL-5–producing CD4^+ T cells ([1]; patient MP7): 543 per 10^5 CD4^+ T cells
Th1/Th2 Spontaneous Response Test by ICS, response type ([1]; patient MP8): Th1/Th2 (341, 221)
Number of IFN-γ–producing CD4^+ T cells ([1]; patient MP8): 341 per 10^5 CD4^+ T cells
number of IL-5–producing CD4^+ T cells ([1]; patient MP8): 221 per 10^5 CD4^+ T cells
Th1/Th2 Spontaneous Response Test by ICS, response type ([1]; patient MP9): Th1/Th2 (205, 65)
Number of IFN-γ–producing CD4^+ T cells ([1]; patient MP9): 205 per 10^5 CD4^+ T cells
number of IL-5–producing CD4^+ T cells ([1]; patient MP9): 65 per 10^5 CD4^+ T cells
Th1/Th2 Spontaneous Response Test by ICS, response type ([1]; patient MP12): Th1 (270, 0)
Number of IFN-γ–producing CD4^+ T cells ([1]; patient MP12): 270 per 10^5 CD4^+ T cells
number of IL-5–producing CD4^+ T cells ([1]; patient MP12): 0 per 10^5 CD4^+ T cells
Th1/Th2 Spontaneous Response Test by ICS, response type ([1]; patient MP14): Th1 (400, 0)
Number of IFN-γ–producing CD4^+ T cells ([1]; patient MP14): 400 per 10^5 CD4^+ T cells
number of IL-5–producing CD4^+ T cells ([1]; patient MP14): 0 per 10^5 CD4^+ T cells

LAGE-1b118–135: 18-aa overlapping synthetic peptide, LAGE-1b positions 118–135; immunodominant epitope (RPGAVLKDFTVSGNLLFM; LAGE-1b; UniProt O75638 118-135, looked up, fragment)
patients with peptide-specific spontaneous CD4^+ T cells [1]: 9 out of 16

LAGE-1b167–184: 18-aa overlapping synthetic peptide, LAGE-1b positions 167–184 (DLRTPKHKVSEQRPGTPG; LAGE-1b; UniProt O75638 167-184, looked up, fragment)
number of patients with high titers of LAGE-1b Abs recognizing the peptide [2]: 4

LAGE-1b188–210: overlapping synthetic peptide, LAGE-1b positions 188–210 (PEGAQGDGCRGVAFNVMFSAPHI; LAGE-1b; UniProt O75638 188-210, looked up, fragment)
number of patients with high titers of LAGE-1b Abs recognizing the peptide [2]: 4

NY-ESO-1_104–121: NY-ESO-1 peptide overlapping the LAGE-1_104–121 sequence, control (LARRSLAQDAPPLPVPGV; UniProt P78358 104-121, looked up, fragment)
recognition of peptide by LAGE-1_104–121–specific CD4^+ T cell clone 116/12 [3]: did not recognize
